Experimental data taken from ChEMBL document CHEMBL1275442, “Pharmacokinetics and tissue distribution of anidulafungin in rats” (Antimicrob Agents Chemother, 2008).

Experiments:
Cerebrospinal fluid = assay: Drug level in Long Evans rat cerebrospinal fluid assessed as radioactivity per gram of tissue at 5 mg/kg, iv administered as single bolus dose measured 0.5 hrs postdose by autoradiography; format: ADME, organism-based; design: dose 5 mg/kg, route intravenous; details: in vivo
Procedure, shortened: (§1)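 Male pigmented Long Evans (HsdBlu:LE) rats, 7.5 weeks old, 202 to 217 g, single iv [¹⁴C]anidulafungin; one rat per sampling time. Euthanized by isoflurane and cardiac-puncture exsanguination. Sagittal whole-body sections quantified by phosphorimaging autoradiography, single samples corrected for section thickness across multiple sections per tissue. Concentrations (μg eq/g drug-derived radioactivity) interpolated from least-squares standard curves per scan.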

Liver [1] = assay: Drug level in Long Evans rat liver assessed as high disposition of radioactivity per gram of tissue at 5 mg/kg, iv administered as single bolus dose measured 0.5 hrs postdose by autoradiography; format: ADME, organism-based; design: dose 5 mg/kg, route intravenous; details: in vivo; procedure, shortened: as §1
Spleen [2] = assay: Half life in F344 rat spleen assessed as total compound-derived radioactivity at 5 mg/kg, iv administered as single bolus dose […]; format: ADME, organism-based; design: dose 5 mg/kg, route intravenous; details: in vivo
Procedure, shortened: (§2)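 Male F344 rats, 10 to 11 weeks old and 223.6 to 243.8 g, got one iv dose of [14C]anidulafungin at 5 mg/kg over about 5 min. Blood, CSF, kidney, liver, lung, quadriceps, spleen and skin were sampled predose and at 0.083 to 72 h, 3 rats per time. Total radioactivity (parent plus metabolites) was measured by liquid scintillation counting. Parameters were noncompartmental, from a composite mean profile.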

Spleen [3] = assay: AUC (0 to infinity) in F344 rat spleen assessed as total compound-derived radioactivity per gram of tissue at 5 mg/kg, iv administered as single bolus dose […]; format: ADME, organism-based; design: time infinity, dose 5 mg/kg, route intravenous; details: in vivo
Procedure, shortened: (§3)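 Same F344 study: single 5 mg/kg IV [¹⁴C]anidulafungin given over about 5 min. Total drug-derived radioactivity (parent plus metabolites) counted by liquid scintillation, in […]. Noncompartmental analysis of the composite mean profile.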

Liver [4] = assay: AUC (0 to infinity) in F344 rat liver assessed as total compound-derived radioactivity per gram of tissue at 5 mg/kg, iv administered as single bolus dose […]; format: ADME, organism-based; design: time infinity, dose 5 mg/kg, route intravenous; details: in vivo; procedure, shortened: as §3
Plasma = assay: AUC (0 to 24 hrs) in F344 rat plasma assessed as total compound-derived radioactivity per gram of tissue at 5 mg/kg, iv administered as single bolus dose […]; format: ADME, organism-based; design: time < 24 hr, dose 5 mg/kg, route intravenous; details: in vivo; procedure, shortened: as §3
Spleen [5] = assay: Tmax in F344 rat spleen assessed as total compound-derived radioactivity at 5 mg/kg, iv administered as single bolus dose […]; format: ADME, organism-based; design: dose 5 mg/kg, route intravenous; details: in vivo; procedure, shortened: as §2
Blood = assay: Cmax in F344 rat blood assessed as total compound-derived radioactivity per gram of tissue at 5 mg/kg, iv administered as single bolus dose […]; format: ADME, organism-based; design: dose 5 mg/kg, route intravenous; details: in vivo; procedure, shortened: as §3
Zone of skin = assay: Cmax in F344 rat skin assessed as total compound-derived radioactivity per gram of tissue at 5 mg/kg, iv administered as single bolus dose […]; format: ADME, organism-based; design: dose 5 mg/kg, route intravenous; details: in vivo; procedure, shortened: as §3
Liver [6] = assay: Cmax in F344 rat liver assessed as total compound-derived radioactivity per gram of tissue at 5 mg/kg, iv administered as single bolus dose […]; format: ADME, organism-based; design: dose 5 mg/kg, route intravenous; details: in vivo; procedure, shortened: as §3
Spleen [7] = assay: AUC (0 to 24 hrs) in F344 rat spleen at 5 mg/kg, iv administered as single bolus dose; format: ADME, organism-based; design: time < 24 hr, dose 5 mg/kg, route intravenous; details: in vivo
Procedure, shortened: (§4)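 Male F344 rats, 10–11 weeks, 223.6–243.8 g, given one IV dose of [¹⁴C]anidulafungin, 5 mg/kg, over about 5 min. Tissues and blood sampled at 0.083–72 h (n = 3 rats per time). Parent drug measured by HPLC; LLOQ/ULOQ were 20/5,120 ng/ml for plasma and 220/56,320 ng/g for tissue. Noncompartmental parameters taken from the composite mean profile.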

Liver [8] = assay: AUC (0 to 24 hrs) in F344 rat liver at 5 mg/kg, iv administered as single bolus dose; format: ADME, organism-based; design: time < 24 hr, dose 5 mg/kg, route intravenous; details: in vivo; procedure, shortened: as §4
[9] = Tmax in F344 rat spleen at 5 mg/kg, iv administered as single bolus dose by HPLC method; format: ADME, organism-based; design: dose 5 mg/kg, route intravenous
Procedure, shortened: (§5)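 F344 males, 10 to 11 weeks old and 223.6 to 243.8 g, got a single 5 mg/kg iv dose of [14C]anidulafungin over about 5 min. Plasma and tissues were collected predose and at 0.083 to 72 h, n = 3 per time point. Parent drug was quantified by HPLC-UV, with LLOQ/ULOQ of 20/5,120 ng/ml in plasma and 220/56,320 ng/g in tissue. Noncompartmental parameters came from a composite mean concentration-time profile.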

[10] = Tmax in F344 rat liver at 5 mg/kg, iv administered as single bolus dose by HPLC method; format: ADME, organism-based; design: dose 5 mg/kg, route intravenous; procedure, shortened: as §5
[11] = Cmax in F344 rat muscle at 5 mg/kg, iv administered as single bolus dose after 30 min by HPLC method; format: ADME, organism-based, Muscle tissue; design: dose 5 mg/kg, route intravenous; procedure, shortened: as §4
Liver [12] = assay: Drug level in Long Evans rat liver assessed as low disposition of radioactivity per gram of tissue at 5 mg/kg, iv administered as single bolus dose measured 6 hrs postdose by autoradiography; format: ADME, organism-based; design: dose 5 mg/kg, route intravenous; details: in vivo; procedure, shortened: as §1
Muscle tissue [13] = assay: AUC (0 to infinity) in F344 rat muscle at 5 mg/kg, iv administered as single bolus dose; format: ADME, organism-based; design: dose 5 mg/kg, route intravenous, time infinity; details: in vivo; procedure, shortened: as §4
Spleen [14] = assay: Drug level in Long Evans rat spleen assessed as radioactivity per gram of tissue at 5 mg/kg, iv administered as single bolus dose measured 6 hrs postdose by autoradiography; format: ADME, organism-based; design: dose 5 mg/kg, route intravenous; details: in vivo
Procedure, shortened: (§6)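 Male pigmented Long Evans (HsdBlu:LE) rats, 7.5 weeks old and 202 to 217 g, got a single iv dose of [14C]anidulafungin at 5 mg/kg. One rat per time point (0.5, 6, 12, 24, 72, 168 h) was euthanised by isoflurane and cardiac-puncture exsanguination. Sagittal whole-body sections were quantified by phosphorimaging. Samples were thickness-corrected, and concentrations (μg eq/g) were interpolated from least-squares standard curves.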

Muscle tissue [15] = assay: Drug level in Long Evans rat muscle assessed as radioactivity per gram of tissue at 5 mg/kg, iv administered as single bolus dose measured 6 hrs postdose by autoradiography; format: ADME, organism-based; design: dose 5 mg/kg, route intravenous; details: in vivo; procedure, shortened: as §6
[16] = Drug level in Long Evans rat eye assessed as radioactivity per gram of tissue at 5 mg/kg, iv administered as single bolus dose measured 6 hrs postdose by autoradiography; format: ADME, organism-based; design: dose 5 mg/kg, route intravenous; details: in vivo; procedure, shortened: as §1
Liver [17] = assay: Drug level in Long Evans rat liver assessed as low disposition of radioactivity per gram of tissue at 5 mg/kg, iv administered as single bolus dose measured 24 hrs postdose by autoradiography; format: ADME, organism-based; design: dose 5 mg/kg, route intravenous; details: in vivo; procedure, shortened: as §1
Spleen [18] = assay: Drug level in Long Evans rat spleen assessed as radioactivity per gram of tissue at 5 mg/kg, iv administered as single bolus dose measured 24 hrs postdose by autoradiography; format: ADME, organism-based; design: dose 5 mg/kg, route intravenous; details: in vivo; procedure, shortened: as §6
Muscle tissue [19] = assay: Drug level in Long Evans rat muscle assessed as radioactivity per gram of tissue at 5 mg/kg, iv administered as single bolus dose measured 24 hrs postdose by autoradiography; format: ADME, organism-based; design: dose 5 mg/kg, route intravenous; details: in vivo; procedure, shortened: as §6
Spleen [20] = assay: Drug level in Long Evans rat spleen assessed as radioactivity per gram of tissue at 5 mg/kg, iv administered as single bolus dose measured 72 hrs postdose by autoradiography; format: ADME, organism-based; design: dose 5 mg/kg, route intravenous; details: in vivo; procedure, shortened: as §6
Lung = assay: Drug level in Long Evans rat lung assessed as radioactivity per gram of tissue at 5 mg/kg, iv administered as single bolus dose measured 168 hrs postdose by autoradiography; format: ADME, organism-based; design: dose 5 mg/kg, route intravenous; details: in vivo; procedure, shortened: as §1
Kidney = assay: Drug level in Long Evans rat kidney assessed as low disposition of radioactivity per gram of tissue at 5 mg/kg, iv administered as single bolus dose measured 168 hrs postdose by autoradiography; format: ADME, organism-based; design: dose 5 mg/kg, route intravenous; details: in vivo; procedure, shortened: as §1
Rattus norvegicus = assay: Volume of distribution in F344 rat assessed as total compound-derived radioactivity at 5 mg/kg, iv administered as single bolus dose; format: ADME, organism-based; design: dose 5 mg/kg, route intravenous; details: in vivo; procedure, shortened: as §2

Structure (SMILES): CCCCCOc1ccc(-c2ccc(-c3ccc([14C](=O)N[C@H]4C[C@@H](O)[C@@H](O)NC(=O)[C@@H]5[C@@H](O)[C@@H](C)CN5C(=O)[C@H]([C@@H](C)O)NC(=O)[C@H]([C@H](O)[C@@H](O)c5ccc(O)cc5)NC(=O)[C@@H]5C[C@@H](O)CN5C(=O)[C@H]([C@@H](C)O)NC4=O)cc3)cc2)cc1 [14C-ANIDULAFUNGIN]
- Drug uptake (Cerebrospinal fluid): 5.51 ugequiv
- Drug uptake (Liver [1]): 11.79 ugequiv
- t1/2 (Spleen [2]): 40.3 h
- AUC (Spleen [3]): 1152.68 ugequiv.hr/g
- AUC (Liver [4]): 2656.38 ugequiv.hr/g
- AUC (Plasma): 131.77 ugequiv.hr/g
- Tmax (Spleen [5]): 30 min
- Cmax (Blood): 14.78 ugequiv/g
- Cmax (Zone of skin): 5.4 ugequiv/g
- Cmax (Liver [6]): 24.28 ugequiv/g
- AUC (Spleen [7]): 490.36 µg·h/g
- AUC (Liver [8]): 586.44 µg·h/g
- Tmax [9]: 30 min
- Tmax [10]: 4.98 min
- Cmax [11]: 3840 ng/g
- Drug uptake (Liver [12]): 17.68 ugequiv
- AUC (Muscle tissue [13]): 57.35 µg·h/g
- Drug uptake (Spleen [14]): 22.15 ugequiv
- Drug uptake (Muscle tissue [15]): 2.53 ugequiv
- Drug uptake [16]: 1.74 ugequiv
- Drug uptake (Liver [17]): 14.7 ugequiv
- Drug uptake (Spleen [18]): 10.25 ugequiv
- Drug uptake (Muscle tissue [19]): 1.17 ugequiv
- Drug uptake (Spleen [20]): 4.37 ugequiv
- Drug uptake (Lung): 0.96 ugequiv
- Drug uptake (Kidney): 0.7 ugequiv
- Vd (Rattus norvegicus): 0.2 L/kg
